Source: PubChem (several laboratories)
In the library only some 2.3% were active in any assay of this set; here they are far more common.
TRPC4 PAM: positive allosteric modulators of TRPC4, primary screen, cell-based, mouse TRPC4beta, HEK293 mu-opioid, Fluo-4 calcium. DAMGO EC20, Fluo-4 Ca2+ flux; stronger effect = higher value. Short transient receptor potential channel 4 (Mus musculus), Q9QUQ5. B-score at 10 µM. actives 0.42% (n = 310,000);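 active = B-score of calcium response area above 5 SD of library B-scores, with initial fluorescence ratio within 5 SD of library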
Target sequence (Q9QUQ5 whole entry, looked up): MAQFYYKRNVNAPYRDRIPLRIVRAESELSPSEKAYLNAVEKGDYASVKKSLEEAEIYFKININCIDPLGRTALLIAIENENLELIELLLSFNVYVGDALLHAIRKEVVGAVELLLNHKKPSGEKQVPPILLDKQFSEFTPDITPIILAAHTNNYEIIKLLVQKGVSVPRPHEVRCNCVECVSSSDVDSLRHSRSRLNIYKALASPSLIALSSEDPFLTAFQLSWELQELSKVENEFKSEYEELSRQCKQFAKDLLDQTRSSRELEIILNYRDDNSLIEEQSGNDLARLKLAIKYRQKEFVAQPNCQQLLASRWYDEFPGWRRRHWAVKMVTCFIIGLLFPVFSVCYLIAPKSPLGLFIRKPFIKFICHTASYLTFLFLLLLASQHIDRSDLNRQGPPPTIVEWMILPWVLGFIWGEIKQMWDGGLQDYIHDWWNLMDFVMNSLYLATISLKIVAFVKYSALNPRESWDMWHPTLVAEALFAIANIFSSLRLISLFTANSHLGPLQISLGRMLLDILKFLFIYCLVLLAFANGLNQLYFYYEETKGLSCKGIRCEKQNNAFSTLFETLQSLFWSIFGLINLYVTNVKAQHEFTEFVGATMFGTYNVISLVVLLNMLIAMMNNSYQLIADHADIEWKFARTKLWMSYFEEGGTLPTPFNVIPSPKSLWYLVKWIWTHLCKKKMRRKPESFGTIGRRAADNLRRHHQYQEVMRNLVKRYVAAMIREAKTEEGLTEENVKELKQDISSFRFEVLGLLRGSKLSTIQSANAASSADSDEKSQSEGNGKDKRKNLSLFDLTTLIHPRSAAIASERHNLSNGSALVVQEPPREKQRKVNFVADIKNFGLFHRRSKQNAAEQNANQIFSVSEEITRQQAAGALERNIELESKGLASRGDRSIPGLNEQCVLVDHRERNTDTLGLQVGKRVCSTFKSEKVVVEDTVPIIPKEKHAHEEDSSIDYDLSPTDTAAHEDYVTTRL
TRPC4 agonist: activators of mouse TRPC4 channel, primary screen, Fluo4 calcium, HEK293 TRPC4beta/mu-opioid cells; AID 2237, 2010; actives 0.49% (n = 310,000); Short transient receptor potential channel 4 (Mus musculus), Q9QUQ5; B-score at 10 µM; Fluo4 calcium fluorescence; stronger effect = higher value;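 active = B-score above 5 SD of library B-scores, and initial fluorescence ratio not above library mean plus 5 SD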;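 also: positive B-score marks a calcium rise read as TRPC4 activation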
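system = HEK293 cells stably co-expressing mouse TRPC4beta and mu-opioid receptor | schedule = Fluo4 dye loading 45 min at room temperature, 110 s recording | measure = B-scored integrated calcium fluorescence ratio | signal = Fluo4 calcium-sensitive dye fluorescence, kinetic, 1 Hz baseline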
TRPC4 block: inhibitors of mouse TRPC4 channel, primary screen, Fluo4 calcium, HEK293 TRPC4beta/mu-opioid cells; Short transient receptor potential channel 4 (Mus musculus), Q9QUQ5; DAMGO-evoked Fluo4 calcium flux; stronger effect = lower value; B-score at 10 µM; actives 0.39% (n = 300,000);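 active = B-score over 3 SD under the library average, no early fluorescence shift, positive overall ratio signal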
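Assay system: HEK293 cells with stable TRPC4beta plus mu-opioid receptor expression. Dosing: single dose. Measured by: Fluo4 Ca2+ flux fluorescence. Also added: DAMGO in two steps, submaximal then maximal. Read-out: B score from integrated Fluo4 fluorescence ratio.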
TRPC6 inhibitor: mouse TRPC6 channel inhibitors, primary screen, cell-based, HEK293, membrane potential dye; AID 2553, 2010; B-score at 10 µM; Short transient receptor potential channel 6 (Mus musculus), Q61143; actives 1.1% (n = 310,000); ACh-evoked depolarization; stronger effect = lower value;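 active = B-score under library mean minus 3 SD, initial fluorescence not abnormally high, positive integrated signal ratio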;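 also: B-score derived from integrated fluorescence ratio over the kinetic read; more negative B-score means stronger inhibition of depolarization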
CR mimetic SO: reduction of superoxide in aged yeast, primary screen, HTS. AID 2690, 2010. S. cerevisiae aged cells, superoxide DHE fluorescence; stronger effect = lower value. actives 0.18% (n = 330,000). superoxide response (% of plate mean), % at 10 µM;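 active = superoxide response under a set limit, about three screen SD below normal, cut at about 65% in these data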;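 also: yeast aged for seven days with compound at 30 °C before DHE staining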
TRPC6 act: mouse TRPC6 channel activators, primary screen, cell-based, HEK293, membrane potential dye | Short transient receptor potential channel 6 (Mus musculus), Q61143 | B-score at 10 µM | HEK293-TRPC6 membrane potential dye fluorescence; stronger effect = higher value | actives 0.13% (n = 310,000) | AID 2550, 2010;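 active = B-score of the integrated fluorescence ratio above library mean plus 3 SD, and starting fluorescence ratio within library mean plus 5 SD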;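 also: higher score means more depolarization so channel activation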
A number is an active result; - = inactive; . = not tested or not shown.

SMILES	TRPC4 PAM	TRPC4 agonist	TRPC4 block	TRPC6 inhibitor	CR mimetic SO	TRPC6 act
CC1CC(C)CN(CCC(=O)Nc2ccc(Br)cc2)C1 (centres undefined)	-	44	-	-	-	-
CN1C(=O)C(O)(CC(=O)/C=C\c2ccc3c(c2)OCO3)c2ccccc21 (centres undefined)	-	-	-	-	-	-
Cc1ccc(SCCNCc2ccco2)cc1	10	-	-	-	-	-
CCCN1CCC(NC(=O)CCc2nnc(Cc3cc(OC)ccc3OC)o2)CC1	10	55	-	-	-	-
N#CC(C#N)=C(Nc1ccc(F)cc1)SCc1cccc(Br)c1	-	-	-	-	-	-
CCN1CCN(C(=O)N(CC(=O)Nc2ccc(C(N)=O)cc2)S(=O)(=O)c2ccc(C)cc2)CC1	-	-	-6	-	.	-
COc1ccc(-c2nc3ccccn3c2NCc2ccc3c(c2)OCO3)cc1	-	-	-	-5.28	-	-
Clc1ccc(CN2C3=NCCN3c3ccccc32)cc1Cl	-	-	-6	-	-	-
COc1ccccc1C1CC(c2ccccc2)=NN1C(=O)c1ccccc1 (centres undefined)	-	-	-	-	-	-
CC1=C(C(=O)OCc2ccc3c(c2)OCO3)C(c2ccc(F)cc2)NC(=O)N1 (centres undefined)	-	-	-	-	-	-
Cc1ccc(NC(=O)c2ccccc2F)nc1	-	-	-	-	-	-
COc1ccccc1C(c1nnnn1Cc1ccccc1)N1CCN(c2nc3ccccc3s2)CC1 (centres undefined)	-	-	-	-	-	-
C/C(=N/NC(=O)c1ccc(Cn2cccn2)o1)c1cccc(NC(=O)c2ccncc2)c1	-	62	-6	-	.	-
CN1CCCC(OC(=O)c2cc(Cl)cc(Cl)c2)C1 (centres undefined)	-	193	-	-	-	-
O=[N+]([O-])c1ccc(CN2CCN(c3nc4ccccc4s3)CC2)cc1	19	-	-	-	-	-
c1ccc(CC2CCN(C3=Nc4cccc5cccc3c45)CC2)cc1	-	-	-	-6.11	-	-
Cc1ccc(SCCN)cc1C	-	83	-	-	-	-
COc1ccc(NC(=O)c2cc(S(=O)(=O)Nc3ccc(OC)cc3)cs2)cc1	-	-	-	-	-	-
Cc1csc2ncnc(NCCc3ccccn3)c12	-	-	-	-	-	-
Cc1ccc(CCNC(=O)C2CCC(=O)N(Cc3ccccc3F)C2)o1 (centres undefined)	-	-	-	-	-	-
CN1CCc2c(sc(NC(=O)c3ccc(S(=O)(=O)N4CCc5ccccc54)cc3)c2C(N)=O)C1	-	-	-	-	-	-
COc1cc(C(=O)Oc2cccc(C(=S)N3CCOCC3)c2)cc(OC)c1OC	-	-	-	-	-	-
O=C1C2ON(c3ccccc3)C(c3ccccc3F)C2C(=O)N1c1ccccc1 (centres undefined)	-	-	-	-	-	-
COC(=O)Nc1ccc(S(=O)(=O)Nc2cccc3ccccc23)cc1	-	-	-	-	-	-
Cc1ccc(C)c2nc3sc(C(=O)N4CCCc5ccccc54)c(N)c3cc12	-	-	-	-	-	-
SMILES	TRPC4 PAM	TRPC4 agonist	TRPC4 block	TRPC6 inhibitor	CR mimetic SO	TRPC6 act
O=C(C[n+]1ccc2ccccc2c1)Nc1cc(C(F)(F)F)ccc1Cl	-	-	-	-	58.6	-
Cc1ccc2nc3c(c(N)c2c1)CCN3c1ccccc1	-	-	-	-	-	-
CCOc1ccc(N(C(=O)CNC(=O)c2ccco2)C(C(=O)NCC2CCCO2)c2ccccc2)cc1 (centres undefined)	-	-	-	-	-	-
COc1ccc(CCN(C)C(=O)c2cc(S(=O)(=O)N3CCCCC3)ccc2Cl)cc1OC	-	-	-7	-	-	-
CCOC(=O)C1CCN(C(=O)Cn2cccc2C(=O)c2ccccc2)CC1	-	-	-	-	-	-
CCCCN(CC)CCNC(=O)C1CCCN(S(=O)(=O)c2cccc3nsnc23)C1 (centres undefined)	-	73	-	-	-	-
CC(C)(C)c1ccccc1NC(=O)NC1CCN(Cc2c(F)cccc2Cl)CC1	-	116	-	-	-	-
CNCc1ccccc1Sc1cccc2ccccc12	-	46	-6	-	-	-
C[C@H](CO)N1C[C@H](C)[C@@H](CN(C)C(=O)Nc2ccccc2)Oc2c(NC(=O)c3ccncc3)cccc2C1=O	.	.	.	.	-	.
COC1=C(Nc2ccccc2)C(=O)c2ccccc2C1=O	13	-	-	-	-	-
C=CCOc1ccc(Br)cc1CNC(C)(C)CO	-	-	-7	-	-	-
CSc1nc(SCC(=O)NCc2ccco2)c2c3c(sc2n1)CN(C)CC3	-	-	-	-	-	-
COc1ccc(N2CCN(C(=O)CCCn3c(=O)[nH]c4cc(Cl)ccc4c3=O)CC2)cc1	-	-	-6	-	-	-
Cc1ccccc1C(=O)NC1CC2CCC(C1)N2Cc1ccccc1 (centres undefined)	-	-	-5	-	-	-
Cc1ccc(N2CCN(/N=C/c3c(C)nn(-c4ccccc4)c3Cl)CC2)cc1	-	-	-	-	-	-
CCOC(=O)N1CCN(CCC(=O)Nc2cccc(C)c2)CC1	-	-	-	-	-	-
Cc1nc2cc(C(F)(F)F)ccc2n1C1CCN(CC(=O)N2CCCC2)CC1	-	-	-	-	-	-
O=C(Nc1cc2c(cc1C(=O)O)OCCCO2)c1ccc(C(F)(F)F)cc1	-	-	-	-	-	-
COc1ccc(CNCc2cccc(Oc3ccccc3)c2)cc1	-	-	-6	-	-	-
CCc1ccc2[nH]c(=O)c(C(c3nnnn3Cc3ccc(OC)cc3)N3CCOCC3)cc2c1 (centres undefined)	-	-	-	-	-	-
CCOC(=O)c1cnc2ccc(OC)cc2c1Nc1ccc(N2CCN(C)CC2)cc1	-	-	-	-	-	-
CC(C)(C)S(=O)(=O)Cc1nc(-c2ccc(Cl)c(Cl)c2)cs1	-	-	-	-	-	-
COc1ccc(Cl)c2sc(N(CCN(C)C)C(=O)CCS(=O)(=O)c3ccc(C)cc3)nc12	23	-	-	-	-	-
CCn1c(CNC(=O)c2ccc3c(c2)OCO3)nnc1SCC(=O)Nc1ccccc1F	-	-	-	-	-	-
COCCNC(=O)CSc1nnc(-c2ccccc2)c(-c2ccccc2)n1	-	-	-	-	-	-
CN(C)CCNC(=O)c1ccc(COCC(F)(F)F)cc1	-	-	-	-	-	-
CC(Oc1ccc(Br)cc1)C(=O)Nc1nnc(C2CC2)s1 (centres undefined)	-	-	-	-	-	-
COc1ccc(C(=O)CCC(=O)Nc2cccc(Cl)c2)cc1	18	-	-	-	-	-
